Measured values from ChEMBL document CHEMBL1132569.

Columns and labels:
[1] = target: T1, Muscarinic acetylcholine receptor M1 (Homo sapiens) (UniProt P11229); assay: Binding affinity at the unliganded human muscarinic acetylcholine receptor M1 was estimated as log affinity (log1/M)
T1 sequence (whole entry): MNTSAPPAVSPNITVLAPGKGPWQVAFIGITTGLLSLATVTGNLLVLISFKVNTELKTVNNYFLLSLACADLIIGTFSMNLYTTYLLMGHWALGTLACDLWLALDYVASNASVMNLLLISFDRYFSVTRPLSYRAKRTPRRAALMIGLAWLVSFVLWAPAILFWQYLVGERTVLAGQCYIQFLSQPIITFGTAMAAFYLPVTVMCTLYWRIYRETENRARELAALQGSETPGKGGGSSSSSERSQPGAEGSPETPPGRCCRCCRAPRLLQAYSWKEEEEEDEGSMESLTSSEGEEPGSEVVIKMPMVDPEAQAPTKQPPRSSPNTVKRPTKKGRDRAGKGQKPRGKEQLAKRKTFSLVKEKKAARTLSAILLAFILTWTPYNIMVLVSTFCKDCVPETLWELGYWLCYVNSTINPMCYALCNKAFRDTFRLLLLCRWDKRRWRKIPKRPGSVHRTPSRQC
Outline: (§1)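 Equilibrium runs were ≥2 h with 2 × 10⁻⁴ M GTP and 0.1–0.7 nM ³H-NMS. Nonspecific binding was defined with 10⁻⁶ M QNB, and bound ligand was filtered and counted. Log affinities came from semiquantitative plus off-rate, quantitative equilibrium, or nonequilibrium assays, fitted by nonlinear least squares to the allosteric ternary complex model.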

[2] = target: T2, Muscarinic acetylcholine receptor M4 (Homo sapiens) (UniProt P08173); assay: Cooperativity with NMS at human muscarinic acetylcholine receptor M4
T2 sequence (whole entry): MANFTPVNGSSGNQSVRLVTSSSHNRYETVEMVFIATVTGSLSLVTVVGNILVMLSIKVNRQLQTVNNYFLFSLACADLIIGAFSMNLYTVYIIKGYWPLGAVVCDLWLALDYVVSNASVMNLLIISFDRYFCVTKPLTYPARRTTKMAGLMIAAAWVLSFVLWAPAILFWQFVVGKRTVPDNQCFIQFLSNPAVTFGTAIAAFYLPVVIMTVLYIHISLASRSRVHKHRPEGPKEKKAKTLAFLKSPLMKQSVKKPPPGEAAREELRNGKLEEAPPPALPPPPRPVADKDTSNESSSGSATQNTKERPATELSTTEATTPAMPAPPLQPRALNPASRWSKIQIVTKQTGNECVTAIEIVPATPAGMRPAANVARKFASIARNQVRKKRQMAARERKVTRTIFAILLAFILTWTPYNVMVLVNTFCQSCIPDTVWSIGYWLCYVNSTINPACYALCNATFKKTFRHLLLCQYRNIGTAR
Outline: (§2)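 Equilibrium ³H-NMS binding in CHO membranes expressing human m1–m5 receptors was measured with and without ACh, alone and with three agent concentrations. Data were converted to affinity ratios, meaning apparent primary-ligand affinity with agent divided by affinity without it.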

[3] = target: T3, Muscarinic acetylcholine receptor M2 (Homo sapiens) (UniProt P08172); assay: Cooperativity with acetylcholine at human muscarinic acetylcholine receptor M2; outline: as §2
T3 sequence (whole entry): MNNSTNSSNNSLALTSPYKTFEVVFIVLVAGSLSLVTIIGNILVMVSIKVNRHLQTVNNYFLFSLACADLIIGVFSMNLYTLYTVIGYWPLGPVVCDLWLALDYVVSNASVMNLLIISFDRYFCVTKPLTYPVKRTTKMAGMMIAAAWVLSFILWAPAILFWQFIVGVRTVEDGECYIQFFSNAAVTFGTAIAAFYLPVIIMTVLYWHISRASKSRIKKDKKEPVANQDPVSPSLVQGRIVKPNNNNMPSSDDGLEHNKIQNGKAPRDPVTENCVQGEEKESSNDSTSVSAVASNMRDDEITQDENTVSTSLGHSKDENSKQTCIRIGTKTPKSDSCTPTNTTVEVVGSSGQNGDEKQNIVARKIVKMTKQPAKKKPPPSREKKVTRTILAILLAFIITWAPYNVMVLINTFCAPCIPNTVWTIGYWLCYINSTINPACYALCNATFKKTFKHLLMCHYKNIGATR

[4] = target: T2, Muscarinic acetylcholine receptor M4 (Homo sapiens); assay: Binding affinity at the unliganded human muscarinic acetylcholine receptor M4 was estimated as log affinity (log1/M); outline: as §1
[5] = target: Muscarinic acetylcholine receptor M3 (Homo sapiens) (UniProt P20309); assay: Binding affinity at the NMS liganded human muscarinic acetylcholine receptor M3 was estimated as log affinity (log1/M); outline: as §1
[6] = target: Muscarinic acetylcholine receptor M3 (Homo sapiens) (UniProt P20309); assay: Cooperativity with acetylcholine at human muscarinic acetylcholine receptor M3; outline: as §2
[7] = target: T3, Muscarinic acetylcholine receptor M2 (Homo sapiens); assay: Binding affinity at the NMS liganded human muscarinic acetylcholine receptor M2 was estimated as log affinity (log1/M); outline: as §1
[8] = target: T2, Muscarinic acetylcholine receptor M4 (Homo sapiens); assay: Binding affinity at the NMS liganded human muscarinic acetylcholine receptor M4 was estimated as log affinity (log1/M); outline: as §1
[9] = target: T1, Muscarinic acetylcholine receptor M1 (Homo sapiens); assay: Cooperativity with acetylcholine at human muscarinic acetylcholine receptor M1; outline: as §2
[10] = target: T3, Muscarinic acetylcholine receptor M2 (Homo sapiens); assay: Binding affinity at the unliganded human muscarinic acetylcholine receptor M2 was estimated as log affinity (log1/M); outline: as §1
[11] = target: Muscarinic acetylcholine receptor M3 (Homo sapiens) (UniProt P20309); assay: Cooperativity with NMS at human muscarinic acetylcholine receptor M3; outline: as §2
[12] = target: T1, Muscarinic acetylcholine receptor M1 (Homo sapiens); assay: Binding affinity at the NMS liganded human muscarinic acetylcholine receptor M1 was estimated as log affinity (log1/M); outline: as §1
[13] = target: T3, Muscarinic acetylcholine receptor M2 (Homo sapiens); assay: Cooperativity with NMS at human muscarinic acetylcholine receptor M2; outline: as §2
[14] = target: T2, Muscarinic acetylcholine receptor M4 (Homo sapiens); assay: Cooperativity with acetylcholine at human muscarinic acetylcholine receptor M4; outline: as §2
[15] = target: Muscarinic acetylcholine receptor M3 (Homo sapiens) (UniProt P20309); assay: Binding affinity at the unliganded human muscarinic acetylcholine receptor M3 was estimated as log affinity (log1/M); outline: as §1
[16] = target: T1, Muscarinic acetylcholine receptor M1 (Homo sapiens); assay: Cooperativity with NMS at human muscarinic acetylcholine receptor M1; outline: as §2

Muscarinic acetylcholine receptor M3 (Homo sapiens), sequence (P20309 whole entry, looked up): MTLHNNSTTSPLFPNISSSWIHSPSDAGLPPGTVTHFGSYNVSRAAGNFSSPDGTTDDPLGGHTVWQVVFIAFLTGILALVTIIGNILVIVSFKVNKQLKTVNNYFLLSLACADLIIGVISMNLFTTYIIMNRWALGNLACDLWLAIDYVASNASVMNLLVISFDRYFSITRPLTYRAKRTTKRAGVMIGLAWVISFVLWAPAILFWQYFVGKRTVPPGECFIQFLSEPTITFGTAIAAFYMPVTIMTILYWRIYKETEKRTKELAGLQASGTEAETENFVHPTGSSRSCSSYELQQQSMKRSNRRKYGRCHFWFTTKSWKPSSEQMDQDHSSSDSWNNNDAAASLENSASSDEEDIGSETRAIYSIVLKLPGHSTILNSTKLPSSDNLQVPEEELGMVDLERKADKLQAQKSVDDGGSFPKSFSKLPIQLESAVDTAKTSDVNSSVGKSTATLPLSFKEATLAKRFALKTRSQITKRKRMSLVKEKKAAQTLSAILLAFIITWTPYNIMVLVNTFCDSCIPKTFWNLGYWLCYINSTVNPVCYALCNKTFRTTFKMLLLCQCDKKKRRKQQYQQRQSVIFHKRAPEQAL

Structure (SMILES) | Affinity [1] | Cooperativity [2] | Cooperativity [3] | Affinity [4] | Affinity [5] | Cooperativity [6] | Affinity [7] | Affinity [8] | Cooperativity [9] | Affinity [10] | Cooperativity [11] | Affinity [12] | Cooperativity [13] | Cooperativity [14] | Affinity [15] | Cooperativity [16]
O=C1C[C@@H]2OCC=C3C[N+]4(Cc5cccc([N+](=O)[O-])c5)CC[C@]56c7ccccc7N1[C@H]5[C@H]2[C@H]3C[C@@H]64 (stereo partly drawn) | < 4.9 | > 2 | 0.8 | < 5.2 | 4.8 | 0.8 | 6 | 5.6 | 0.8 | < 5.4 | 2 | 5.1 | > 2 | 0.8 | < 4.7 | 2
N#CC[N+]12CC[C@@]34c5ccccc5N5C(=O)C[C@@H]6OCC=C(C1)[C@H](C[C@@H]32)[C@@H]6[C@H]54 (stereo partly drawn) | < 4 | > 2 | < 0.2 | < 4.4 | 4.2 | 0.8 | 5.1 | 4.8 | 0.8 | 4.5 | 2 | 4.3 | > 2 | 0.8 | < 3.9 | 2
O=C1C[C@@H]2OCC=C3C[N+]4(Cc5ccc([N+](=O)[O-])cc5)CC[C@]56c7ccccc7N1[C@H]5[C@H]2[C@H]3C[C@@H]64 (stereo partly drawn) | < 4.8 | > 2 | < 0.2 | 5 | 4.6 | 0.8 | 5.6 | 5.4 | 0.8 | 4.8 | 1.19 | 5.3 | > 2 | < 0.2 | 4.6 | > 2
CCC[N+]12CC[C@@]34c5ccccc5N5C(=O)C[C@@H]6OCC=C(C1)[C@H](C[C@@H]32)[C@@H]6[C@H]54 (stereo partly drawn) | 5.2 | 0.8 | < 0.2 | 5.2 | 4.5 | < 0.2 | 5.5 | 4.9 | < 0.2 | 5.2 | 0.8 | 4.8 | 2 | < 0.2 | 5 | 0.8
C=CC[N+]12CC[C@@]34c5ccccc5N5C(=O)C[C@@H]6OCC=C(C1)[C@H](C[C@@H]32)[C@@H]6[C@H]54 (stereo partly drawn) | 4.7 | 1.19 | < 0.2 | 5 | 4.6 | < 0.2 | 5.9 | 5 | < 0.2 | 5.3 | 1.19 | 4.7 | > 2 | 0.8 | 4.6 | 1.19
O=C1C[C@@H]2OCC=C3C[N+]4(CCc5ccccc5)CC[C@]56c7ccccc7N1[C@H]5[C@H]2[C@H]3C[C@@H]64 (stereo partly drawn) | 4.9 | 2 | < 0.2 | 5.2 | 4.6 | < 0.2 | 5.7 | 5.5 | < 0.2 | 5.3 | 0.8 | 4.9 | > 2 | < 0.2 | 4.8 | 1.19
O=C1C[C@@H]2OCC=C3C[N+]4([O-])CC[C@]56c7ccccc7N1[C@H]5[C@H]2[C@H]3C[C@@H]64 (stereo partly drawn) | < 3.6 | 2 | 0.8 | < 3.8 | 3.9 | 0.8 | 4.4 | 4.1 | 0.8 | < 4.1 | 2 | 3.8 | > 2 | 0.8 | < 3.9 | 2
O=C1C[C@@H]2OCC=C3CN4CC[C@]56c7ccccc7N1[C@H]5[C@H]2[C@H]3C[C@H]46 | – | 2 | < 0.2 | 5 | – | – | 5.3 | 5.2 | – | 5 | – | – | > 2 | 0.8 | – | –
O=C1C[C@@H]2OCC=C3C[N+]4(CC5CCCCC5)CC[C@]56c7ccccc7N1[C@H]5[C@H]2[C@H]3C[C@@H]64 (stereo partly drawn) | < 4.6 | 2 | < 0.2 | 4.5 | 4.1 | < 0.2 | 5.5 | 4.8 | < 0.2 | < 4.9 | 2 | 4.8 | > 2 | < 0.2 | 4 | 2
C#CC[N+]12CC[C@@]34c5ccccc5N5C(=O)C[C@@H]6OCC=C(C1)[C@H](C[C@@H]32)[C@@H]6[C@H]54 (stereo partly drawn) | 5.2 | 2 | < 0.2 | 4.8 | 4.5 | < 0.2 | 5.4 | 5 | < 0.2 | 5.2 | 0.8 | 4.7 | 2 | 0.8 | 4.7 | 0.8
C=CC[N+]12CC[C@@]34c5ccccc5N5/C=C6/[C@H]7C[C@H]8[C@@]9(CC[N@@+]8(CC=C)C/C7=C/CO)c7ccccc7N(/C=C(/[C@@H](C[C@@H]31)/C(=C\CO)C2)[C@H]54)[C@@H]69 (stereo partly drawn) | 4.9 | 1.19 | < 0.2 | 4.7 | 3.5 | 0.8 | 6.5 | 4.7 | < 0.2 | 6 | 0.8 | 4.5 | > 2 | < 0.2 | < 4 | 0.8
O=C1C[C@@H]2OCC=C3C[N+]4(Cc5ccc(-c6ccccc6)cc5)CC[C@]56c7ccccc7N1[C@H]5[C@H]2[C@H]3C[C@@H]64 (stereo partly drawn) | 5.7 | 2 | < 0.2 | – | 5.7 | < 0.2 | 5.9 | 6.3 | < 0.2 | 5.6 | 1.19 | 5.3 | > 2 | 0.8 | 5.6 | 0.8
